8 compounds from ChEMBL document CHEMBL1122664, “Synthesis and evaluation of 19-aza- and 19-aminoandrostenedione analogues as potential aromatase inhibitors” (J Med Chem, 1984) can be followed below.

Data set [1] deals with T1, Aromatase (Homo sapiens, UniProt P11511).
T1 sequence (P11511 whole entry): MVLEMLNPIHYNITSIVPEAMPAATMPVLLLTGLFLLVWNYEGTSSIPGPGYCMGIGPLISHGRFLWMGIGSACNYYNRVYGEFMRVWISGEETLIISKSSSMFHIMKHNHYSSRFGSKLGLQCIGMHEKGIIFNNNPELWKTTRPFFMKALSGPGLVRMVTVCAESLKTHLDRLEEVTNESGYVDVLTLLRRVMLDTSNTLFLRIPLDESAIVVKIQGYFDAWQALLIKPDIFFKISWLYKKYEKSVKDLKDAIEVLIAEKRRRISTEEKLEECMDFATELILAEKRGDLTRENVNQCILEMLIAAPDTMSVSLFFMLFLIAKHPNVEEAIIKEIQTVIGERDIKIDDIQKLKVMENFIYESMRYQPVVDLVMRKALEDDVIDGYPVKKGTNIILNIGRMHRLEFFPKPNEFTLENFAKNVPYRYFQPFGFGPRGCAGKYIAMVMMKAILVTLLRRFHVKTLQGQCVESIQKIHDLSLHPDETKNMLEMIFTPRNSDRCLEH
The data set is described as follows: Inhibition of 0.25 uM [1-3H]-androst-4-ene-3,17-dione binding to Cytochrome P450 19A1. The method, boiled down: (§1)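 Tritiated water release assay using lyophilized, twice-washed human term placental microsomes (0.1 mg protein) with [1-³H]androstenedione at 0.25 μM (5 × KM) and inhibitor at 0.25 or 1.25 μM. NADPH-generating system in 10 mM K phosphate with KCl, EDTA and DTT; 15 min at 25 °C. Stopped with CHCl₃; charcoal-treated aqueous ³H₂O counted. Triplicates; % inhibition versus concurrent controls.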

Data set [2] addresses T1, Aromatase. Put plainly: Inhibition of 1.25 uM [1-3H]-androst-4-ene-3,17-dione binding to Cytochrome P450 19A1. The method, boiled down: as §1

Several values for one entry are separate records, joined by “and”; a condition that tells them apart may be missing. Equal entries are not always repeated.

Broadly, the Inhibition is how much of the control response was suppressed. As for `C[C@]12CCC(=O)C=C1C[C@@H](Sc1ccc(N)cc1)[C@@H]1[C@@H]2CC[C@]2(C)C(=O)CC[C@@H]12`, the Inhibition at Aromatase [1] is 54.8%; on Aromatase [2], 83.1%.

`COC(=O)N[C@]12CCC(=O)C=C1CC[C@H]1[C@@H]3CCC(=O)[C@@]3(C)CC[C@@H]12`: the Inhibition at Aromatase [1] and at Aromatase [2] was less than 2% each time.

`C[C@]12CC[C@H]3[C@@H](CCC4=CC(=O)CC[C@@]43CNC(=O)C(F)(F)F)[C@@H]1CCC2=O`: the Inhibition is listed as 2.5% on Aromatase [1] and 11.4% at Aromatase [2].

As to `C[C@]12CC[C@H]3[C@@H](CCC4=CC(=O)CC[C@@]43/C=N\O)[C@@H]1CCC2=O`, the Inhibition is 8.6% at Aromatase [1] and 4.1% at Aromatase [2].

For `CC(=O)NC[C@]12CCC(=O)C=C1CC[C@@H]1[C@@H]2CC[C@]2(C)C(=O)CC[C@@H]12`, the Inhibition was less than 2% on Aromatase [1] and 13.2% on Aromatase [2].

Take `C[C@]12CC[C@H]3[C@@H](CCC4=CC(=O)CC[C@@]43N)[C@@H]1CCC2=O`: the Inhibition at Aromatase [1] was 9.4% and 6.9%; on Aromatase [2], 19.2% and 10.9%.

In the case of `C[C@]12CC[C@H]3[C@@H](CCC4=CC(=O)CC[C@@]43N=C=O)[C@@H]1CCC2=O`, the Inhibition on Aromatase [1] and at Aromatase [2] was less than 2% in each case.

Take `C[C@]12CCC(=O)C(O)=C1CC[C@@H]1[C@@H]2CC[C@]2(C)C(=O)CC[C@@H]12` [FORMESTANE]: the Inhibition at Aromatase [1] worked out at 50.1%; on Aromatase [2] it was 81.6%.
